Measurements as given in ChEMBL document CHEMBL1144992, “Unsymmetrical DNA cross-linking agents: combination of the CBI and PBD pharmacophores” (J Med Chem, 2003).

Experiments:
[1] = Ratio of LC50 values between the least sensitive and most sensitive human cancer cell lines; format: functional
Procedure, shortened: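 NCI 60-cell-line panel covering nine tissue types. LC50 is concentration producing 50% reduction in cells. Value is ratio of LC50 for least sensitive versus most sensitive line.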

HT-29 = experiment: In vitro cytotoxicity against human tumor HT-29 cell line was measured as concentration to reduce [3H]thymidine uptake to 50% of that of the controls; format: functional, cell-based; conditions: HT-29, 5 days
Procedure, shortened: (§1)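 Cell suspensions exposed to drug continuously for 5 days. [3H]thymidine (0.25 µCi/mL, 0.1 µM) plus 5-fluoro-2'-deoxyuridine (0.1 µM) added 4 h before termination. Pronase 2 mg/mL in 4 mM Na4EDTA released adherent cells before aspiration and filtration. IC50 interpolated against same-plate controls. Mean of 2-3 experiments, some single determinations.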

EMT6 = experiment: In vitro cellular toxicity against murine mammary carcinoma EMT6 cell line after 4 hr of compound exposure; format: functional, cell-based; conditions: Mus musculus, EMT6, 4 h
Procedure, shortened: (§2)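 Cells exposed to drug for 4 h, then stained with sulforhodamine B 3 days later. IC50 interpolated as the concentration reducing cell density to 50% of same-plate controls. Values are the mean of 2-6 experiments.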

SK-OV-3 [2] = experiment: In vitro cytotoxicity against human tumor SKOV3 cell line was measured as concentration to reduce [3H]thymidine uptake to 50% of that of the controls; format: functional, cell-based; conditions: SK-OV-3, 5 days; procedure, shortened: as §1
Nucleic Acid = experiment: Tested for its ability to cross-link linearized plasmid DNA pcDNA3 following 18 hr of exposure at 37 degree celsius; format: functional
Procedure, shortened: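 EcoRI-linearized pcDNA3 plasmid (5400 bp), 3'-end labelled with α-32P-dATP by Klenow. 50 ng DNA incubated with drug (DMSO) in TE pH 7.5, 10 µL final volume, 18 h at 37 °C. Denatured with NaOH strand-separation buffer for 5-10 min, then run on 0.8% agarose gel. Double-stranded fraction quantified by phosphorimaging. At least five concentrations tested, 2-4 assays. C50 taken from a 3-parameter logistic fit capped at 100%.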

WiDr = experiment: In vitro cytotoxicity against human tumor WiDr cell line was measured as concentration to reduce [3H]thymidine uptake to 50% of that of the controls; format: functional, cell-based; procedure, shortened: as §1
[3] = Ratio of maximum tolerated dose of intravenous to intraperitoneal injection in mice; format: functional
Procedure, shortened: (§3)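 Female non-tumour-bearing C3H/HeN mice received a single ip or iv injection in 100% DMSO at 0.001 mL/g. Doses stepped in 1.33-fold increments on a fixed scale, with 60-day observation. MTD defined as highest dose giving no deaths in a group of 6 and ≤15% mean body weight loss on day 4. Ratio is iv MTD over ip MTD.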

CHO-AA8 = experiment: In vitro cellular toxicity against chinese hamster AA8 cell line after 4 hr of compound exposure; format: functional, cell-based; conditions: Cricetulus griseus, CHO-AA8, 4 h; procedure, shortened: as §2
Mus musculus [4] = experiment: In vivo maximum tolerated dose for single intravenous injection in non-tumor-bearing C3H/HeN mice; format: functional; procedure, shortened: as §3
SiHa = experiment: In vitro cytotoxicity against human tumor SiHa cell line was measured as concentration to reduce [3H]thymidine uptake to 50% of that of the controls; format: functional, cell-based; procedure, shortened: as §1
Mus musculus [5] = experiment: In vivo maximum tolerated dose for single intraperitoneal injection in non tumor-bearing C3H/HeN mice; format: functional; procedure, shortened: as §3
Mus musculus [6] = experiment: Average time for WiDr tumor xenograft to reach a diameter of 17 mm following single intravenous injection at day 0 where tumor diameter was 8 mm in mice; format: functional
Procedure, shortened: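 Subcutaneous flank implant of WiDr cells (10^7 cells/mouse) in female CD-1 nude mice. Randomised at mean tumour diameter 8 mm (5-11 mice/group). Single iv dose at predetermined MTD, formulated in 100% DMSO at 0.001 mL/g, on day 0. Calipers used until mean diameter reached 17 mm, then culled. Values are average days to end point; ANOVA with Dunnett's test.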

SK-OV-3 [7] = experiment: In vitro cellular toxicity against human ovarian carcinoma SKOV3 cell line after 4 hr of compound exposure; format: functional, cell-based; conditions: SK-OV-3, 4 h; procedure, shortened: as §2
[8] = test system: Panel (Carcinoma cell lines); experiment: In vitro drug concentration required for 50% inhibition of 60 different human cancer cell lines compared to controls; format: functional
COLO 205 = experiment: In vitro cytotoxicity against human tumor COLO 205 cell line was measured as concentration to reduce [3H]thymidine uptake to 50% of that of the controls; format: functional, cell-based; conditions: COLO 205, 5 days; procedure, shortened: as §1
UV4 = experiment: In vitro cellular toxicity against chinese hamster UV4 cell line after 4 hr of compound exposure; format: functional, cell-based; conditions: Cricetulus griseus, UV4, 4 h; procedure, shortened: as §2

Compound	Ratio [1]	IC50 (HT-29)	IC50 (EMT6)	IC50 (SK-OV-3 [2])	C50 (Nucleic Acid)	IC50 (WiDr)	MTD ratio [3]	IC50 (CHO-AA8)	MTD (Mus musculus [4])	IC50 (SiHa)	MTD (Mus musculus [5])	Time (Mus musculus [6])	IC50 (SK-OV-3 [7])	GI50 [8]	IC50 (COLO 205)	IC50 (UV4)
COc1cc2c(cc1OCCCC(=O)N1C[C@@H](CCl)c3c1cc(O)c1ccccc31)N=C[C@@H]1CCCN1C2=O	>10000	0.021 nM	0.03 nM	0.021 nM	0.017 µM	0.014 nM	100	0.13 nM	0.316 µM/kg	0.012 nM	0.00316 µM/kg	26 days	0.14 nM	< 10 nM	0.037 nM	0.074 nM
COc1cc2c(cc1OCCC(=O)N1C[C@@H](CCl)c3c1cc(O)c1ccccc31)N=C[C@@H]1CCCN1C2=O	50	–	51 nM	–	5 µM	–	–	240 nM	–	–	–	–	200 nM	500 nM	–	160 nM
CC(=O)N1C[C@H](CCl)c2c1cc(O)c1ccccc21	–	–	12000 nM	–	–	–	–	14000 nM	–	–	–	–	14000 nM	–	–	1800 nM
COc1cc2c(cc1OCCCCCC(=O)N1C[C@H](CCl)c3c1cc(O)c1ccccc31)N=CC1CCCN1C2=O (single isomer, unassigned)	2400	0.25 nM	0.56 nM	0.2 nM	0.13 µM	0.28 nM	17.7	4.2 nM	13.3 µM/kg	0.2 nM	0.75 µM/kg	24.4 days	3 nM	18 nM	0.18 nM	1.5 nM
COc1cc2c(cc1O)N=C[C@@H]1CCCN1C2=O	–	–	1100 nM	–	–	–	–	2000 nM	–	–	–	–	1900 nM	–	–	1500 nM
COc1cc2c(cc1OCCCCCC(=O)N1C[C@@H](CCl)c3c1cc(O)c1ccccc31)N=C[C@@H]1CCCN1C2=O	>10000	0.0027 nM	0.0078 nM	0.0033 nM	0.022 µM	0.0039 nM	10	0.054 nM	0.178 µM/kg	0.0028 nM	0.0178 µM/kg	40.8 days	0.032 nM	< 10 nM	0.0035 nM	0.023 nM
COc1cc2c(cc1OCC(=O)N1C[C@H](CCl)c3c1cc(O)c1ccccc31)N=CC1CCCN1C2=O (single isomer, unassigned)	200	–	5 nM	–	1.21 µM	–	–	48 nM	–	–	–	–	16 nM	91 nM	–	6.1 nM
COc1cc2c(cc1OCCCCC(=O)N1C[C@H](CCl)c3c1cc(O)c1ccccc31)N=CC1CCCN1C2=O (single isomer, unassigned)	190	–	12 nM	–	1.05 µM	–	–	40 nM	–	–	–	–	35 nM	130 nM	–	14 nM
COc1cc2c(cc1OCCC(=O)N1C[C@H](CCl)c3c1cc(O)c1ccccc31)N=CC1CCCN1C2=O (single isomer, unassigned)	35	–	300 nM	–	7.9 µM	–	–	1600 nM	–	–	–	–	960 nM	3200 nM	–	860 nM
COc1cc2c(cc1OCCCCCC(=O)N1C[C@@H](CCl)c3c1cc(O)c1ccccc31)NC(=O)[C@@H]1CCCN1C2=O	–	–	3.2 nM	–	–	–	–	29 nM	–	–	–	–	6.2 nM	–	–	13 nM
CC(=O)N1C[C@@H](CCl)c2c1cc(O)c1ccccc21	–	–	280 nM	–	–	–	–	210 nM	–	–	–	–	360 nM	–	–	59 nM
COc1cc2c(cc1OCCCCC(=O)N1C[C@@H](CCl)c3c1cc(O)c1ccccc31)N=C[C@@H]1CCCN1C2=O	160	–	3.1 nM	–	0.56 µM	–	–	11 nM	–	–	–	–	11 nM	79 nM	–	5.9 nM
COc1cc2cc(C(=O)N3C[C@@H](CCl)c4c3cc(O)c3ccccc43)[nH]c2c(OC)c1OC	–	–	0.13 nM	–	–	–	–	0.21 nM	–	–	–	–	0.29 nM	–	–	0.09 nM
COc1cc2c(cc1OCCCC(=O)N1C[C@H](CCl)c3c1cc(O)c1ccccc31)N=CC1CCCN1C2=O (single isomer, unassigned)	3200	–	0.3 nM	–	0.025 µM	–	–	4 nM	–	–	–	–	1.9 nM	13 nM	–	0.83 nM
COc1cc2c(cc1OCCCOc1cc3c(cc1OC)C(=O)N1CCC[C@H]1C=N3)N=C[C@@H]1CCCN1C2=O [DSB-120]	–	8.7 nM	23 nM	6.3 nM	0.029 µM	10 nM	4.21	340 nM	4.21 µM/kg	7.3 nM	1 µM/kg	22.8 days	140 nM	–	7 nM	86 nM
COc1cc2c(cc1OCCCCCC(=O)N1CC(C)c3c1cc(O)c1ccccc31)N=C[C@@H]1CCCN1C2=O (stereo partly drawn)	–	–	840 nM	–	–	–	–	4500 nM	–	–	–	–	2100 nM	–	–	2500 nM
